Hits are enriched below; roughly 2.5% of the tested compounds scored in any of these assays.
dFosB act: activators of mouse delta FosB homodimer. purified delta FosB, TAMRA-CDK5 oligo fluorescence polarization; percent of positive-control signal above neutral wells. activation, % at 25 µM. hit rate 0.99% among 340,000;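 active = mean activation above about 17%, with every replicate also reaching it, limit read from the data, passing the limit was not always enough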
Target sequence (P13346 whole entry, looked up): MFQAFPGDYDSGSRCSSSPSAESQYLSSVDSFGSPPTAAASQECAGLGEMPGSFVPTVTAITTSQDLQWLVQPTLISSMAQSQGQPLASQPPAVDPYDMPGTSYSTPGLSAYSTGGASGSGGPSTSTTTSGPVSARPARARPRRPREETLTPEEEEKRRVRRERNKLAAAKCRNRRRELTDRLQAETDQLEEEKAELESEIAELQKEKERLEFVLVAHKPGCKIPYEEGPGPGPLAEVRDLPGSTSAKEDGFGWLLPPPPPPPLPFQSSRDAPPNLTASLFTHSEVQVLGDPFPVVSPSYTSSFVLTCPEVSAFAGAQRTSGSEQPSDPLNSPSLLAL
CDK5 p35 inh: inhibitors of human CDK5/p35 kinase; Q00535+Q15078; Recombinant CDK5/p35, ADP-Glo luminescence, 60 min; inhibition, % at 10 µM; hit rate 0.01% among 330,000;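 active = highest replicate inhibition of at least 50% and at least 75% of replicates reaching 50%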;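 also: plate controls were DMSO neutral control for no effect and GW8510 at 10 µM for full effect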
SR-BI uptake up: SR-BI HDL lipid transfer activation. activation, % at 12.5 µM. hit rate 0.096% among 320,000. CHO ldlA[mSR-BI] cells, DiI-HDL uptake fluorescence, 3 h; 100 = double the neutral-control signal;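 active = mean replicate activation of at least 60% and every replicate at or above 60%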;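 also: 0% = median plate neutral-control signal and 100% = twice that signal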
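Material – SR-BI-overexpressing, LDLR-lacking CHO cells · Medium – BSA-supplemented, HEPES-buffered Ham's F12, pH 7.4 · Doses – single concentration · Times – compound with DiI-HDL co-incubation, 3 h at 37 °C · Measured by – bottom-read fluorescence, 550/595 nm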
DYRK1A inh: Dyrk1A (rat) kinase inhibition. Q63470. ADP-Glo luminescence, NFATc1 peptide. inhibition, % at 12.5 µM. hit rate 0.43% among 310,000;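 also: plate controls were vehicle with enzyme for no effect and no enzyme for full effect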
SR-BI HDL uptake: blocks mouse SR-BI lipid uptake from DiI-HDL; hit rate 0.96% among 320,000; AID 488896; inhibition, % at 12.5 µM; Q61009; ldlA[mSR-BI] CHO cells, DiI-HDL uptake fluorescence, 3 h;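 active = mean replicate inhibition of at least 70% and a set share of replicates each scoring 70 or more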;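 also: 0% = median of neutral control wells and 100% = median of positive control wells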
NSD2 inh: inhibitors of human histone methyltransferase NSD2; O96028; hit rate 0.54% among 310,000; inhibition, % at 12.5 µM; NSD2 peptide methylation, AlphaScreen, 120 min
* marks the source's active call; other numbers are inactive results; ? = inconclusive; nt = not tested or not shown. Rule as the data show it, unless noted: active = inhibition above about 50%; inactive = the rest.

SMILES	dFosB act	CDK5 p35 inh	SR-BI uptake up	DYRK1A inh	SR-BI HDL uptake	NSD2 inh
COc1cc(/C=N/N=C2/C(=O)Nc3ccccc32)ccc1O	-10	8	7	35	-7	22
Cc1ccc(/C=C\c2nccc3c2[nH]c2ccccc23)cc1	42*	0	-27	nt	27	nt
COc1cc(/C=C/c2ccc3cccc(O)c3n2)cc(OC)c1OC	-7	0	-64	nt	64	-10
COc1ccc(CC(=O)Nc2ccc(/C(C)=N/NC(=O)c3ccc(OC)cc3OC)cc2)cc1	5	0	-74	-1	74*	-3
Cc1cccc(NC(=O)c2ccc(OCc3c(C)noc3C)cc2)c1	-12	0	-73	9	73*	-7
O=C(NCCc1cccs1)c1ccc(CS(=O)Cc2cccc(Cl)c2)o1 (centres undefined)	nt	nt	nt	nt	nt	29
CC(=O)Nc1ccc(NC(=O)C(C)OC(=O)c2ccc(S(=O)(=O)N3CCCCC3)cc2)cc1 (centres undefined)	58*	-1	1	-1	-1	-1
COc1ccc(N(C)S(=O)(=O)c2ccc(C)cc2)c([N+](=O)[O-])c1	-1	2	-15	0	15	0
O=C(N/N=C/c1cn(-c2ccccc2)nc1-c1ccc(F)cc1)c1ccc2c(c1)OCO2	0	0	-74	1	74*	-1
O=[N+]([O-])c1ccc(/C=N/Nc2nc(-c3ccccc3)c3cc(Br)ccc3n2)o1	23*	-1	-37	8	37	1
Cc1ccccc1NS(=O)(=O)c1cc(C(=O)Nc2cccc(N(C)S(C)(=O)=O)c2)ccc1C	-7	-2	-71	-8	71*	-2
COc1ccc(C(=O)NNC(=O)c2cc3ccccc3cc2O)cc1	2	-4	-115	3	115*	-2
COc1ccccc1C(=O)NCCNc1nc2cc(C)cc(C)c2cc1C#N	-13	-1	-110	nt	110*	-5
COc1cc(-c2coc3c(C(=O)NCc4ccccc4)cccc23)ccc1O	nt	nt	nt	nt	nt	2
COc1cc(/C=C2/C(C)=C(C#N)c3nc(N)c(C#N)c(C)c32)ccc1OCC(=O)O	-12	0	-2	7	2	23
Cc1ccc(NCCN(C)C)c2c(=O)c3cc(O)ccc3sc12	43*	1	-16	42	16	-1
C(=Cc1c[nH]c2ccccc12)c1nccc2ccccc12	-34	-2	-71	nt	71*	-15
COc1ccc(C(=O)Nc2oc(-c3ccccc3)c(-c3ccccc3)c2C#N)cc1	-7	-1	-83	-2	83*	1
COc1ccc(-n2c(SCC(=O)Nc3cc(C)on3)nc3c([nH]c4ccccc43)c2=O)cc1	9	-3	21	9	-21	nt
O=C(CSc1nnc(NC(=O)c2ccco2)s1)Nc1ccc2c(c1)OCCO2	66*	-2	10	nt	-10	-2
CC(=O)Nc1ccc(NC(=O)c2cc(C3CC3)nc3c2cnn3C(C)C)cc1	0	1	-75	7	?	0
Cc1cc(C(=O)COC(=O)c2ccc(F)cc2F)c(C)n1C1CC1	-5	2	-10	-4	10	0
Cc1sc2ncnc(N/N=C/c3ccccc3O)c2c1C	-1	1	-116	9	116*	-1
O=C1[C@@H]2Cc3c([nH]c4ccccc34)C(c3cccc(Br)c3)N2C(=O)CN1C1CCN(Cc2ccccc2)CC1 (some centres undefined)	66*	-2	-34	-1	34	-2
O=C(Nc1ccc(Cl)cc1)[C@@H]1[C@@H]2C(=O)N(c3ccc4ccccc4c3)C(=O)[C@@H]2[C@H]2C=CC=NN21	-14	2	-76	-2	76*	-1
SMILES	dFosB act	CDK5 p35 inh	SR-BI uptake up	DYRK1A inh	SR-BI HDL uptake	NSD2 inh
Cc1cccc(NC(=O)c2sc3nc(-c4ccccc4)cn3c2C)n1	-1	0	-12	nt	12	nt
COc1ccc(/C=C(\C#N)c2nc3ccccc3[nH]2)cc1O	8	1	-35	3	35	-4
CCCNC1=C(N(C(C)=O)c2cccc(F)c2)C(=O)c2ccccc2C1=O	-4	-1	2	0	-2	78*
CN1C(=O)/C(=C/c2ccccc2F)Sc2ccc(C(=O)NCC3CCCO3)cc21 (centres undefined)	-18	1	-70	-2	?	nt
Cc1ccc(NC(=O)C2C3CCC(O3)C2C(=O)O)c(Br)c1 (centres undefined)	-6	0	-10	4	10	5
COc1ccc(-c2sc3ccc(-c4ccc5c(c4)OCO5)cc3c2-c2ccc(OC)nc2)cc1	-15	1	-12	44	12	nt
